One block for each compound: values may come before it.
Legend:
L1210 [1] = assay: Inhibitory activity of compound against L1210 leukemia cells in tissue culture; format: functional, cell-based; settings: Mus musculus
Method in brief: (§1)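 L1210 leukemia cells in tissue culture were exposed for 48 h to compounds dissolved in DMSO, at up to 100 μM (highest concentration tested). Read-out was growth inhibition, reported as IC50 or as percent inhibition at 100 μM.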

A549 = assay: Inhibitory activity of compound against human A549 lung carcinoma cell line.; format: functional, cell-based
A121 = assay: Inhibitory activity of compound against human A121 ovarian cell line.; format: functional, cell-based
HT-29 [2] = assay: Inhibitory activity of compound against HT-29 human colon adenocarcinoma cell line; […]; format: functional, cell-based
MCF7 = assay: Inhibitory activity of compound against human MCF-7 breast adenocarcinoma cell line.; format: functional, cell-based
L1210 [3] = assay: Inhibitory activity of compound against L1210 leukemia cells in tissue culture at 100 uM; format: functional; settings: Mus musculus; method in brief: as §1
HT-29 [4] = assay: Inhibitory activity of compound against HT-29 human colon adenocarcinoma cell line; format: functional, cell-based

SMILES: COc1ccc(C(C)=O)c(O)c1C/C=C(\C)CCC(=O)O
IC50 (A549): > 32.5 µM | IC50 (A121): > 32.5 µM | IC50 (HT-29 [2]): Not Active | IC50 (L1210 [1]): > 100 µM | IC50 (MCF7): > 32.5 µM

SMILES: COC(=O)c1cc(C)c(OC)c(C/C=C(\C)CCC(=O)O)c1O
IC50 (L1210 [1]): > 100 µM

SMILES: COC(=O)c1ccc(OC)c(C/C=C(\C)CCC(=O)O)c1O
IC50 (HT-29 [2]): Not Active | IC50 (L1210 [1]): > 100 µM

SMILES: COc1c(Cl)cc(C(C)=O)c(O)c1C/C=C(\C)CCC(=O)O
inhibition at 100 µM (L1210 [3]): 21%

SMILES: COC(=O)c1cc(Cl)c(OC)c(C/C=C(\C)CCC(=O)O)c1O
IC50 (L1210 [1]): 61 µM

SMILES: COc1c(C)c2c(c(O)c1C/C=C(\C)CCC(=O)O)C(=O)OC2 [MYCOPHENOLIC ACID]
IC50 (HT-29 [4]): 0.4 µM | IC50 (L1210 [1]): < 0.2 µM

Further lines, results first:

IC50 (L1210 [1]): > 100 µM
SMILES: COc1c(C)cc(C(N)=O)c(O)c1C/C=C(\C)CCC(=O)O

IC50 (HT-29 [2]): Not Active | IC50 (L1210 [1]): > 100 µM
SMILES: COc1ccc(C(N)=O)c(O)c1C/C=C(\C)CCC(=O)O

IC50 (L1210 [1]): > 100 µM
SMILES: COc1c(C)cc(C(C)=O)c(O)c1C/C=C(\C)CCC(=O)O

IC50 (L1210 [1]): > 100 µM
SMILES: COc1c(Cl)cc(C(N)=O)c(O)c1C/C=C(\C)CCC(=O)O
